Results on six compounds are retold here after ChEMBL document CHEMBL1127593, “14-epi stereoisomers of 25-hydroxy- and 1 alpha,25-dihydroxyvitamin D3: synthesis, isomerization to previtamins, and biological studies” (J Med Chem, 1994).

Series [1] can be described thus: Compound was tested for the backward reaction of conversion of vitamin D to previtamin D. The class given is ADME. In a few lines: (§1)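 Vitamin/previtamin ratio read by 1H-NMR integration. Kinetics run in triplicate over 59.8–89.7 °C with Arrhenius treatment; 1α-hydroxy analogue run once at 80 °C. Equilibrium constant at 80 °C taken after prolonged heating from either isomer.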

Series [2] can be described thus: Keq (k1/1-k) for the transformation of vitamin D to previtamin D. It counts as ADME. In a few lines:
as §1

A short description of series [3]: Compound was tested for rate constant for the transformation of vitamin to previtamin. It counts as ADME. In a few lines:
as §1

Series [4] in a line: Compound was tested for rate constant for the forward reaction of isomerization of previtamin D to vitamin D. The class given is ADME. In a few lines:
as §1

Series [5] deals with vitamin D receptor (Gallus gallus). As to the kind of experiment: Compound was evaluated for chick vitamin D receptor relative competitive induces (relative to alpha, 25-(OH2)-D3).
Series [6] can be described thus: Compound was tested for the backward reaction of conversion of vitamin D to previtaminD. The class given is ADME. In a few lines: as §1

For the compound `C=C1CC[C@H](O)C/C1=C/C=C1\CCC[C@@]2(C)[C@@H]1CC[C@@H]2[C@H](C)CCCC(C)(C)O`, the k-1 in series [1] stood at 0.000845 s⁻¹. The Keq in series [2] was 0.058. Besides, in series [3], the “Log A” value amounted to 8.5 s-1. This compound also came in with a k1 in series [4] of 4.92e-05 s⁻¹.
The compound `CC1=C(/C=C\C2=CCC[C@@]3(C)[C@@H]2CC[C@@H]3[C@H](C)CCCC(C)(C)O)CC(O)CC1` (some centres undefined) displayed an RCI in series [5] of 0.011.
Same read-out and setting: under `CC1=C(/C=C\C2=CCC[C@@]3(C)[C@@H]2CC[C@@H]3[C@H](C)CCCC(C)(C)O)C[C@@H](O)C[C@@H]1O` stands 1.6.
In series [2], `C=C1CC[C@H](O)C/C1=C/C=C1\CCC[C@]2(C)[C@@H]([C@H](C)CCCC(C)(C)O)CC[C@@H]12` [CALCIFEDIOL ANHYDROUS] showed a Keq of 3.8. Also, in series [6], the k-1 was 0.000135 s⁻¹. The compound further came in with a k1 in series [4] of 0.000502 s⁻¹.
On to `C=C1/C(=C\C=C2/CCC[C@]3(C)[C@@H]([C@H](C)CCCC(C)(C)O)CC[C@@H]23)C[C@@H](O)C[C@@H]1O` [CALCITRIOL], for which, in series [2], the Keq was found to be 7.3. For the same compound, the k-1 in series [6] came out at 7.6e-05 s⁻¹. The “Log A” value in series [3] is 9.9 s-1. Moreover, the k1 in series [4] amounted to 0.000563 s⁻¹.
For the compound `C=C1CC[C@H](O)C/C1=C/C=C1\CCC[C@]2(C)[C@@H]([C@H](C)CCCC(C)C)CC[C@@H]12` [CHOLECALCIFEROL], the “Log A” value in series [3] turned out to be 10.7 s-1.
